Results: BindingDB's records for doi:10.1016/j.bmc.2009.05.079 (Universidad De Valencia, 2009)

Biological target: D(2) dopamine receptor (Rattus norvegicus, UniProt P61169)
Test: Displacement of [3H]raclopride from dopamine D2 receptor in Wistar rat striatal membrane by liquid scintillation counting
Outline: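 Female Wistar rat striatal membranes were washed at 49,000g and resuspended in Tris-ions buffer, pH 7.4. [3H]-raclopride displacement was read by filtration, cold-buffer washes and scintillation counting. Ki was derived using KD 1,25 nM; 3–6 independent determinations in duplicate, mean SEM.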

Sequence of D(2) dopamine receptor (P61169 whole entry): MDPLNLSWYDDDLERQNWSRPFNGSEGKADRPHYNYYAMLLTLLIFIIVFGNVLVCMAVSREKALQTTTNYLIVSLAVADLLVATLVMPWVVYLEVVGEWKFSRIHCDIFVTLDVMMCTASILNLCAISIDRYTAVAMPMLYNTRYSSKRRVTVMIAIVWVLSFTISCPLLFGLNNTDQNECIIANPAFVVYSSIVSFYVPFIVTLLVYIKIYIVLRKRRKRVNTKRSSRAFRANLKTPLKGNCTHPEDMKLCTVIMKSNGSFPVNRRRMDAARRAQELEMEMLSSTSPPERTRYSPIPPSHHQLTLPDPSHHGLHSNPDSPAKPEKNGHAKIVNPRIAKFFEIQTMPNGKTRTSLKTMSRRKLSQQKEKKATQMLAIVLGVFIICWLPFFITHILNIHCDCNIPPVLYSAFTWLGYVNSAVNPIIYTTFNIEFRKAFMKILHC

For `CCCCC1NCCc2cc(Cl)c(O)cc21` (stereo unspecified) [1-Butyl-6-chloro-7-hydroxy-1,2,3,4-tetrahydroisoquinoline], the Ki was 76 nM.
